5 compounds from ChEMBL document CHEMBL4680077, “Differentiation of skeletal osteogenic progenitor cells to osteoblasts with 3,4-diarylbenzopyran based amide derivatives: Novel osteogenic agents” (Eur J Med Chem, 2016) can be followed below.

The subject of assay [1] is Calvarial osteoblast. In words: Induction of osteoblast differentiation in mouse calvarial osteoblast assessed as increase in ALP activity using PNPP as substrate at 0.000001 to 1 uM incubated activity for 48 hrs by spectrophotometric analysis relative to control. The settings on record: dose lower 1e-06 µM, dose upper 1.0 µM. The class given is functional, cell-based.

The subject of assay [2] is Mus musculus. In words: In vivo osteogenic activity in ovariectomized BALB/c mouse assessed as increase in femur bone volume density administered via oral gavage for 1 month by microCT imaging analysis. The class given is functional, organism-based. The settings on record: time 1.0 months. An outline of the steps: (§1)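 Ovariectomized female balb/c mice, 8 weeks old, 10 per group, received 1.0 or 10.0 mg kg-1 once daily by oral gavage (gum acacia vehicle) for 4 weeks, alongside sham and Ovx vehicle groups. Femurs were scanned by microCT. BV/TV, Tb.N and Tb.Sp were derived by the mean intercept length method. Mean ± SE.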

Assay [3] deals with Mus musculus. In words: In vivo osteogenic activity in ovariectomized BALB/c mouse assessed as increase in trabecular number administered via oral gavage for 1 month by microCT imaging analysis. The class given is functional, organism-based. The settings on record: time 1.0 months. The procedure, abridged:
as §1

The subject of assay [4] is Mus musculus. In words: In vivo osteogenic activity in ovariectomized BALB/c mouse assessed as decrease in trabecular spacing administered via oral gavage for 1 month by microCT imaging analysis. The class given is functional, organism-based. The settings on record: time 1.0 months. An outline of the steps:
as §1

Assay [5] deals with Calvarial osteoblast. The experiment in a line: Induction of osteoblast differentiation in mouse calvarial osteoblast assessed as increase in ERbeta expression at 10 nM incubated for 48 hrs by Western blot analysis. The format is functional, cell-based. The procedure, abridged: (§2)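 Calvarial osteoblasts at 60–70% confluence were treated ± compound for 48 h, with 100 pM E2 as positive control. Lysates (30 µg protein) were resolved on 10% SDS-PAGE, transferred to PVDF and probed for ER-α and ER-β with HRP secondaries and ECL detection. Bands were quantified by densitometry normalized to β-actin.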

Assay [6] deals with Calvarial osteoblast. In words: Induction of osteoblast differentiation in mouse calvarial osteoblast assessed as increase in ERalpha expression at 10 nM incubated for 48 hrs by Western blot analysis. The class given is functional, cell-based. The procedure, abridged: as §2
A general note: In western blotting, separated proteins are transferred to a membrane and probed.

Active and inactive are the calls of the source. The calls are words filed in the database; no cut-off is given here.

Take `COc1ccc2c(c1)OC(C)(C)[C@H](c1ccccc1)[C@H]2c1ccc(OCCCCC(=O)NCc2ccccn2)cc1`: the result in the assay with Calvarial osteoblast [1] was Active. Still for that read-out and setting: the value for `COc1ccc2c(c1)OC(C)(C)[C@H](c1ccccc1)[C@H]2c1ccc(OCCCCCC(=O)NCc2ccccn2)cc1` was “Active”; that for `CCCCN(C)C(=O)CCCOc1ccc([C@H]2c3ccc(OC)cc3OC(C)(C)[C@@H]2c2ccccc2)cc1` was “Active”.

Take `CCCCN(C)C(=O)CCCOc1ccc(C2=C(c3ccccc3)C(C)(C)Oc3cc(OC)ccc32)cc1`: the outcome with Calvarial osteoblast [1] was Active. On to `C[C@]12CC[C@@H]3c4ccc(O)cc4CC[C@H]3[C@@H]1CC[C@@H]2O`, for which the result with Mus musculus [2], with Mus musculus [3], with Mus musculus [4] and in the assay with Calvarial osteoblast [5] was Active. Also, the outcome with Calvarial osteoblast [6] was inactive.
